Data published in ChEMBL document CHEMBL1781970, “Synthesis and antiproliferative evaluation of 23-hydroxybetulinic acid derivatives” (Eur J Med Chem, 2011).

Experiments:
Type in all cases: functional, cell-based
[1] = tested on: B16; assay: Antiproliferative activity against mouse B16 cells after 72 hrs by MTT assay; settings: B16, 72 h
In short: (§1)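 Cells grown in RPMI 1640 with 10% FBS and 1% penicillin-streptomycin at 37 °C, 5% CO2, then seeded overnight in 96-well plates. Test compounds were dissolved in DMSO (doxorubicin control in PBS) and given at various concentrations for 72 h at 37 °C. MTT (5 mg/mL in PBS) was added for 4 h and OD read at 570 nm. IC50 was taken from dose-response curves; mean ± SD, ≥3 independent experiments.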

[2] = tested on: A-375; assay: Antiproliferative activity against human A375 cells after 72 hrs by MTT assay; settings: A-375, 72 h; in short: as §1
[3] = tested on: HepG2; assay: Antiproliferative activity against human HepG2 cells after 72 hrs by MTT assay; settings: HepG2, 72 h; in short: as §1
[4] = tested on: HeLa; assay: Antiproliferative activity against human HeLa cells after 72 hrs by MTT assay; in short: as §1
[5] = tested on: MCF7; assay: Antiproliferative activity against human MCF7 cells after 72 hrs by MTT assay; settings: MCF7, 72 h; in short: as §1

SMILES | IC50 [1] | IC50 [2] | IC50 [3] | IC50 [4] | IC50 [5]
C=C(C)[C@@H]1CC[C@]2(C(=O)N[C@@H](CCSC)C(=O)N[C@@H](CCSC)C(=O)O)CC[C@]3(C)[C@H](CC[C@@H]4[C@@]5(C)CC[C@H](O)[C@@](C)(CO)[C@@H]5CC[C@]43C)[C@@H]12 | 65.1 µM | 89.3 µM | > 100 µM | > 100 µM | 84.7 µM
C=C(C)[C@@H]1CC[C@]2(C(=O)N3CCCCC3)CC[C@]3(C)[C@H](CC[C@@H]4[C@@]5(C)CC[C@H](OC(C)=O)[C@@](C)(COC(C)=O)[C@@H]5CC[C@]43C)[C@@H]12 | > 100 µM | > 100 µM | 66.3 µM | 69.2 µM | > 100 µM
C=C(C)[C@@H]1CC[C@]2(C(=O)NCCCCn3nnc(-c4ccccn4)n3)CC[C@]3(C)[C@H](CC[C@@H]4[C@@]5(C)CC[C@H](O)[C@@](C)(CO)[C@@H]5CC[C@]43C)[C@@H]12 | 66.9 µM | 30.6 µM | 48.3 µM | 46.3 µM | 17.7 µM
C=CCN(CC=C)C(=O)[C@]12CC[C@@H](C(=C)C)[C@@H]1[C@H]1CC[C@@H]3[C@@]4(C)CC[C@H](O)[C@@](C)(CO)[C@@H]4CC[C@@]3(C)[C@]1(C)CC2 | 60.4 µM | 17.2 µM | 59.8 µM | 59 µM | 17.7 µM
C=C(C)[C@@H]1CC[C@]2(C(=O)N3CCOCC3)CC[C@]3(C)[C@H](CC[C@@H]4[C@@]5(C)CC[C@H](O)[C@@](C)(CO)[C@@H]5CC[C@]43C)[C@@H]12 | 42.7 µM | 25.1 µM | 42 µM | 34.3 µM | 19.8 µM
C=C(C)[C@@H]1CC[C@]2(C(=O)N3CCCCC3)CC[C@]3(C)[C@H](CC[C@@H]4[C@@]5(C)CC[C@H](O)[C@@](C)(CO)[C@@H]5CC[C@]43C)[C@@H]12 | 43.7 µM | 17.9 µM | 68.6 µM | 66.5 µM | 16.6 µM
C=C(C)[C@@H]1CC[C@]2(C(=O)OCCN3CCOCC3)CC[C@]3(C)[C@H](CC[C@@H]4[C@@]5(C)CC[C@H](O)[C@@](C)(CO)[C@@H]5CC[C@]43C)[C@@H]12 | 45.9 µM | 34.2 µM | 59.2 µM | > 100 µM | 34.3 µM
C=C(C)[C@@H]1CC[C@]2(C(=O)OC/C=C/CO)CC[C@]3(C)[C@H](CC[C@@H]4[C@@]5(C)CC[C@H](O)[C@@](C)(CO)[C@@H]5CC[C@]43C)[C@@H]12 | 19.1 µM | 55.7 µM | 38 µM | 44.4 µM | 36 µM
C=C(C)[C@@H]1CC[C@]2(C(=O)N3CCC[C@H]3C(=O)O)CC[C@]3(C)[C@H](CC[C@@H]4[C@@]5(C)CC[C@H](O)[C@@](C)(CO)[C@@H]5CC[C@]43C)[C@@H]12 | 87.3 µM | > 100 µM | 72.2 µM | 95.6 µM | > 100 µM
C=C(CO)[C@@H]1CC[C@]2(C(=O)OC(C)(C)C)CC[C@]3(C)[C@H](CC[C@@H]4[C@@]5(C)CC[C@H](OC(C)=O)[C@@](C)(COC(C)=O)[C@@H]5CC[C@]43C)[C@@H]12 | 49.5 µM | 34.7 µM | 15.8 µM | 23.3 µM | 14.1 µM
C=C(CO)[C@@H]1CC[C@]2(C(=O)OCCC(C)C)CC[C@]3(C)[C@H](CC[C@@H]4[C@@]5(C)CC[C@H](OC(C)=O)[C@@](C)(COC(C)=O)[C@@H]5CC[C@]43C)[C@@H]12 | 35.9 µM | 7.8 µM | 10.7 µM | 20.8 µM | 15.1 µM
C=C(CO)[C@@H]1CC[C@]2(C(=O)OC(C)C)CC[C@]3(C)[C@H](CC[C@@H]4[C@@]5(C)CC[C@H](O)[C@@](C)(CO)[C@@H]5CC[C@]43C)[C@@H]12 | 38.6 µM | 21.2 µM | 21 µM | 22.3 µM | 16.6 µM
C=C(CO)[C@@H]1CC[C@]2(C(=O)OC(C)(C)C)CC[C@]3(C)[C@H](CC[C@@H]4[C@@]5(C)CC[C@H](O)[C@@](C)(CO)[C@@H]5CC[C@]43C)[C@@H]12 | 84.1 µM | 42.7 µM | 22.7 µM | 30.7 µM | 16.4 µM
C=C(CO)[C@@H]1CC[C@]2(C(=O)OCC3CCCO3)CC[C@]3(C)[C@H](CC[C@@H]4[C@@]5(C)CC[C@H](O)[C@@](C)(CO)[C@@H]5CC[C@]43C)[C@@H]12 (stereo not given in full) | 64.3 µM | 70.4 µM | 81.2 µM | 79.4 µM | 76.3 µM
C=C(CO)[C@@H]1CC[C@]2(C(=O)OCCC(C)C)CC[C@]3(C)[C@H](CC[C@@H]4[C@@]5(C)CC[C@H](O)[C@@](C)(CO)[C@@H]5CC[C@]43C)[C@@H]12 | 51.2 µM | 17.9 µM | 34.6 µM | 20.9 µM | 12.5 µM
C=C(C)[C@@H]1CC[C@]2(C(=O)N[C@@H](CCSC)C(=O)N[C@@H](CCSC)C(=O)OC)CC[C@]3(C)[C@H](CC[C@@H]4[C@@]5(C)CC[C@H](O)[C@@](C)(CO)[C@@H]5CC[C@]43C)[C@@H]12 | 20.4 µM | 26.8 µM | 23.1 µM | 44.4 µM | 66.1 µM
C=C(C)[C@@H]1CC[C@]2(C(=O)N3CCC[C@H]3C(=O)N[C@@H](CCSC)C(=O)OC)CC[C@]3(C)[C@H](CC[C@@H]4[C@@]5(C)CC[C@H](O)[C@@](C)(CO)[C@@H]5CC[C@]43C)[C@@H]12 | 20.7 µM | 30.1 µM | 40.5 µM | 41.3 µM | 19.8 µM
C=C(C)[C@@H]1CC[C@]2(C(=O)NCC(=O)N[C@@H](Cc3c[nH]c4ccccc34)C(=O)OC)CC[C@]3(C)[C@H](CC[C@@H]4[C@@]5(C)CC[C@H](O)[C@@](C)(CO)[C@@H]5CC[C@]43C)[C@@H]12 | 44.4 µM | > 100 µM | 46.8 µM | 66.3 µM | > 100 µM
C=C(C)[C@@H]1CC[C@]2(C(=O)NCC(=O)N[C@@H](C)C(=O)O)CC[C@]3(C)[C@H](CC[C@@H]4[C@@]5(C)CC[C@H](O)[C@@](C)(CO)[C@@H]5CC[C@]43C)[C@@H]12 | 22.2 µM | 18.4 µM | 32.4 µM | 22.1 µM | 17.2 µM
C=C(C)[C@@H]1CC[C@]2(C(=O)NCC(=O)N3CCC[C@H]3C(=O)O)CC[C@]3(C)[C@H](CC[C@@H]4[C@@]5(C)CC[C@H](O)[C@@](C)(CO)[C@@H]5CC[C@]43C)[C@@H]12 | > 100 µM | > 100 µM | > 100 µM | > 100 µM | > 100 µM
C=C(C)[C@@H]1CC[C@]2(C(=O)N3CCC[C@H]3C(=O)N[C@@H](CCSC)C(=O)O)CC[C@]3(C)[C@H](CC[C@@H]4[C@@]5(C)CC[C@H](O)[C@@](C)(CO)[C@@H]5CC[C@]43C)[C@@H]12 | 76.5 µM | 66.5 µM | 91.7 µM | 81.1 µM | 41.3 µM
C=C(C)[C@@H]1CC[C@]2(C(=O)NCC(=O)N[C@@H](Cc3c[nH]c4ccccc34)C(=O)O)CC[C@]3(C)[C@H](CC[C@@H]4[C@@]5(C)CC[C@H](O)[C@@](C)(CO)[C@@H]5CC[C@]43C)[C@@H]12 | > 100 µM | > 100 µM | > 100 µM | > 100 µM | > 100 µM
C=C(C)[C@@H]1CC[C@]2(C(=O)NCCNC(=O)CCC(=O)O)CC[C@]3(C)[C@H](CC[C@@H]4[C@@]5(C)CC[C@H](OC(C)=O)[C@@](C)(COC(C)=O)[C@@H]5CC[C@]43C)[C@@H]12 | 82.6 µM | 59.5 µM | 76.1 µM | 72.9 µM | 51 µM
C=C(C)[C@@H]1CC[C@]2(C(=O)O)CC[C@]3(C)[C@H](CC[C@@H]4[C@@]5(C)CC[C@H](O)[C@@](C)(CO)[C@@H]5CC[C@]43C)[C@@H]12 | 18.7 µM | 42 µM | 41.4 µM | 46.2 µM | 46.6 µM
